For 25 molecules, IC50 and inhibition results are on record in ChEMBL document CHEMBL4393737, “Synthesis of quinoline derivatives as diabetic II inhibitors and molecular docking studies” (Bioorg Med Chem, 2019).

pIC50: −log10 of the molar value.

The nature of assay [1]: Inhibition of Saccharomyces cerevisiae alpha-glucosidase using para-nitrophenyl-alpha-D-glucopyranoside as substrate preincubated for 5 mins followed by substrate addition and measured after 5 mins. Conditions: for pIC50: read-out: IC50. A digest of the protocol:
(§1)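 Baker's yeast α-glucosidase (EC 3.2.1.20) in 100 mM phosphate buffer, pH 6.8. Compounds came from 5 mg/mL DMSO stocks and were incubated with enzyme for 5 min. p-Nitrophenyl-α-D-glucopyranoside (5 mM solution) was then added and incubated for 5 min, and absorbance read at 405 nm. Blanks with buffer in place of substrate gave background; acarbose served as positive control.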

Another assay relates to Saccharomyces cerevisiae. Nature of the assay: Inhibition of Saccharomyces cerevisiae alpha-glucosidase using para-nitrophenyl-alpha-D-glucopyranoside as substrate preincubated for 5 mins followed by substrate addition and measured after 5 mins relative to control. Further details: concentration or dose not given beside the values. A digest of the protocol:
as §1

In the case of `COc1ccc(/C=N\NC(=O)c2ccc3ncccc3c2)c(O)c1`, in assay [1], the pIC50 was 4.67.
Turning to `O=C(N/N=C\c1cccc(O)c1)c1ccc2ncccc2c1`, in assay [1], the negative-log IC50 (pIC50) was 4.31.
Take `Cc1cccc(C)c1/C=N\NC(=O)c1ccc2ncccc2c1`: in assay [1], the IC50 result is on record as “Not Active”. Also, the inhibition with Saccharomyces cerevisiae was less than 50%.
For the molecule `O=C(N/N=C\c1ccco1)c1ccc2ncccc2c1`, the negative logarithm of the IC50 (pIC50) in assay [1] is 4.54.
For `O=C(N/N=C\c1ccccc1O)c1ccc2ncccc2c1`, the pIC50 in assay [1] is 4.88.
For the molecule `O=C(N/N=C\c1cccc(O)c1O)c1ccc2ncccc2c1`, in assay [1], the negative-log IC50 (pIC50) is 5.03.
For `O=C(N/N=C\c1cccnc1)c1ccc2ncccc2c1`, the IC50 entry in assay [1] is “Not Active”. Moreover, in the assay on Saccharomyces cerevisiae, the inhibition is less than 50%.
Turning to `O=C(N/N=C\c1ccccc1[N+](=O)[O-])c1ccc2ncccc2c1`, in assay [1], the pIC50 is 4.42.
Turning to `O=C(N/N=C\c1ccc(F)cc1)c1ccc2ncccc2c1`, the pIC50 in assay [1] was 4.54.
Same read-out and setting: then `O=C(N/N=C\c1ccccc1F)c1ccc2ncccc2c1`, with 5.13; and `O=C(N/N=C\c1ccc(O)c(O)c1)c1ccc2ncccc2c1`, with 5.21; and `O=C(N/N=C\c1ccc(O)cc1)c1ccc2ncccc2c1`, with 4.63.
On to `O=C(N/N=C\c1cccc([N+](=O)[O-])c1)c1ccc2ncccc2c1`, for which the IC50 result in assay [1] was “Not Active”. In the assay with Saccharomyces cerevisiae, this molecule came in with an inhibition of less than 50%.
In the case of `O=C(N/N=C\c1cccc(F)c1)c1ccc2ncccc2c1`, the pIC50 in assay [1] is 4.32.
For `COc1ccc(/C=N\NC(=O)c2ccc3ncccc3c2)cc1`, in assay [1], the IC50 entry was “Not Active”. The inhibition with Saccharomyces cerevisiae was less than 50%.
For `O=C(N/N=C\c1ccccn1)c1ccc2ncccc2c1`, the negative-log IC50 (pIC50) in assay [1] was 4.42.
The same measure, in the same setting: then `O=C(N/N=C\c1cc(O)ccc1O)c1ccc2ncccc2c1`, with 4.91.
As for `COc1cccc(/C=N\NC(=O)c2ccc3ncccc3c2)c1`, the IC50 result in assay [1] is “Not Active”. The inhibition in the assay with Saccharomyces cerevisiae was less than 50%.
In the case of `COc1ccc(O)c(/C=N\NC(=O)c2ccc3ncccc3c2)c1`, the pIC50 in assay [1] is 4.74.
Still for that read-out and setting: then `O=C(N/N=C\c1ccc(O)cc1O)c1ccc2ncccc2c1`, with 4.85.
For the molecule `COc1ccc(/C=N\NC(=O)c2ccc3ncccc3c2)cc1OC`, the IC50 entry in assay [1] was “Not Active”. The molecule further came in with an inhibition in the assay with Saccharomyces cerevisiae of less than 50%.
Consider `O=C(N/N=C\c1ccc([N+](=O)[O-])cc1)c1ccc2ncccc2c1`, for which, in assay [1], the IC50 entry was “Not Active”. The molecule also yielded an inhibition with Saccharomyces cerevisiae of less than 50%.
For the molecule `O=C(N/N=C\c1ccncc1)c1ccc2ncccc2c1`, the IC50 entry in assay [1] is given as “Not Active”. For the same molecule, the inhibition in the assay with Saccharomyces cerevisiae was less than 50%.
Turning to `COc1ccc(/C=N\NC(=O)c2ccc3ncccc3c2)cc1O`, in assay [1], the negative-log IC50 (pIC50) is 4.84.
On to `O=C(N/N=C\c1cccs1)c1ccc2ncccc2c1`, for which the pIC50 in assay [1] was 4.45.

What is called pIC50 is the negative decadic logarithm of the IC50, by convention in mol/L. The term inhibition denotes the change of the read-out against control, counted positive when it falls.
